Only some compounds are listed: those with a hit (about 2% of all), similar ones and a draw of the others.
Rpn11 inh – Rpn11 (PSMD14) deubiquitinase inhibitors, primary screen, biochemical, fluorescence polarization, uHTS. inhibition, % at 20 µM. 26S proteasome non-ATPase regulatory subunit 14 (Homo sapiens), O00487. actives 0.59% (n = 360,000). human 26S proteasome, Ub4-pepOG fluorescence polarization; 20S core pre-blocked with epoxomicin;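 active means inhibition at 20 µM, scaled to each plate's controls, above about 33%, limit read from the data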
TPT1 inhibitor – Candida albicans TPT1 enzyme inhibitors, primary screen, biochemical, fluorescence polarization; actives 0.81% (n = 300,000); recombinant caTPT1, FP RNA substrate dephosphorylation; AID 1962, 2009; inhibition, % at 5 µM;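 active means inhibition above the mean of all tested compounds plus 3 SD, set per screening campaign, cut at about 24% in these data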;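 further: plate controls were DMSO alone for no effect and ferristatin control at 100 nM for full effect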
HNF4A DNA FP – change in binding of human HNF4A to DNA, primary screen, biochemical, fluorescence polarization, FITC-DNA | 1 h | activity change, % at 10 µM | Hepatocyte nuclear factor 4-alpha (Homo sapiens), P41235 | actives 0.3% (n = 360,000); in the data active means activity change above about 30%, passing the limit was not always enough
Target sequence (P41235 whole entry, looked up): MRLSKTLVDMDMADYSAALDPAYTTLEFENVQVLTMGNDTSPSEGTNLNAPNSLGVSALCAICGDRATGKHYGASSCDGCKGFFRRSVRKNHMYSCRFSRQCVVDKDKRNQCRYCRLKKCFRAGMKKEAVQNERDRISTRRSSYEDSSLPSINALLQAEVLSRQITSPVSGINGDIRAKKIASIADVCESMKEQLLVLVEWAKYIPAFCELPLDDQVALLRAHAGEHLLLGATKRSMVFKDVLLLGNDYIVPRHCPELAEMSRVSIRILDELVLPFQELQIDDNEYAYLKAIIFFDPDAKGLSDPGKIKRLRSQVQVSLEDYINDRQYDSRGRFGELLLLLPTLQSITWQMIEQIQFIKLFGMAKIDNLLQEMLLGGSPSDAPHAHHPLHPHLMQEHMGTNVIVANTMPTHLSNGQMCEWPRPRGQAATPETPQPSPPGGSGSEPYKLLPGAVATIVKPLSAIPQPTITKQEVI
ATG4B inh – ATG4B protease inhibitors, primary screen, biochemical, fluorescence, uHTS. Cysteine protease ATG4B (Homo sapiens), Q9Y4P1. ATG4B cleavage of LC3-PLA2, NBD-HPC fluorescence, 1 h. inhibition, % at 8.33 µM. actives 0.51% (n = 340,000). AID 504462, 2011; in the data active means inhibition above about 40%
CSN inh – inhibitors of CSN-mediated cullin deneddylation, primary screen, biochemical, fluorescence polarization, uHTS. actives 0.38% (n = 360,000). inhibition, % at 12.5 µM. COP9 signalosome complex subunit 5 (Homo sapiens), Q92905. Purified CSN, SCF-Nedd8-OG deneddylation;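 active means pattern-corrected inhibition above about 35%, with an unprinted fluorescence ratio check between 0.5 and 1.5, limit read from the data, passing the limit was not always enough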;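 further: 0% = enzyme with substrate and 100% = substrate without enzyme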
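Assay system: purified human Csn5 enzyme expressed in HEK293T cells; Input: 0.24 nM Csn5 enzyme, final concentration; Reagent: 10 nM SCFSkp2-Nedd8OG; Compound dosing: 12.5 µM single point; Times: reaction 90 min, room temperature; Technique: fluorescence polarization readout.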
SENP1 FRET inh – human SENP1 catalytic domain inhibitors, primary screen, biochemical, FRET, uHTS | actives 0.21% (n = 360,000) | inhibition, % at 10 µM | recombinant SENP1 catalytic domain, CyPet-SUMO1-YPet FRET cleavage | AID 624204, 2012;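 active means inhibition at least 30% at 10 µM, raw YFP signal under a set limit, fluorescence ratio 0.5 to 1.5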;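 further: 0% = enzyme with DMSO and 100% = no enzyme wells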
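Material – human SENP1 catalytic domain · Input – SENP1 enzyme, 20 pM final · Compound dosing – single concentration of 10 µM compound, 0.5% DMSO final · Timing – enzyme reaction for 50 min at room temperature, dark · Measured by – FRET fluorescence in CFP and YFP emission channels · Control set – no-enzyme wells low, DMSO-plus-enzyme wells high control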
TPT1 inh confirm – Candida albicans TPT1 inhibitors, confirmation, biochemical, fluorescence polarization, triplicate | shares compounds with TPT1 inhibitor | recombinant caTPT1, RNase T1 coupled | inhibition, % at 5 µM | actives 74% (n = 2,400);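 active means inhibition above the primary screen limit, the mean inhibition of all tested compounds plus 3 SD, cut at about 25% in these data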
RNase T1 inh – RNase T1 inhibitors, counter-screen for TPT1 inhibitor project, biochemical, fluorescence polarization; RNase T1 cleavage, 1536-well; actives 83% (n = 2,400); inhibition, % at 5 µM; shares compounds with TPT1 inhibitor;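 active means inhibition above the solvent-only control well mean plus 3 SD, limit set per screening run, cut at about 23% in these data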;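 further: plate controls were DMSO wells with enzyme for no effect and wells without RNase T1 for full effect; inhibitors block cleavage so intact labeled substrate keeps polarization high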
Active calls of the source: *; x = no result given.

SMILES	Rpn11 inh	TPT1 inhibitor	HNF4A DNA FP	ATG4B inh	CSN inh	SENP1 FRET inh	TPT1 inh confirm	RNase T1 inh
Cc1ccc(OCc2cc(C(=O)N3CCCCCCC3)no2)cc1C	5	-1	-1	6	1	1	x	x
CCSc1nnc(-c2sc3nnc(-c4ccccc4)c(-c4ccccc4)c3c2N)o1	-27	42*	31	-3	17	-20	42*	51*
CCN(CC)S(=O)(=O)c1ccc(C(=O)/C=C/c2ccc(-c3ccc([N+](=O)[O-])cc3)o2)cc1	34	30*	0	-1	7	-35	49*	53*
COc1ccc2nc(C)cc(NCc3ccc(F)cc3)c2c1	x	69*	147	12	104	-14	82*	85*
Oc1c(C=Nc2cccnc2)sc2ccccc12	13	15	14	-6	9	-54	x	x
COc1ccc(COC(=O)N/C=C/c2ccco2)cc1	12	21	15	-11	0	-7	x	x
CC(C)OC(=O)c1nn2c(C(F)(F)F)cc(-c3ccco3)nc2c1Cl	x	5	65*	1	14	10	x	x
Cc1cc2c(cc1C)C(c1cccc([N+](=O)[O-])c1)CC(=O)N2 (stereo not given)	0	53*	0	6	1	0	19	32*
O=C(O)CCCCCN1C(=O)/C(=C\c2ccncc2)SC1=S	3	2	-1	6	7	-2	x	x
O=c1oc2c(O)c(O)cc3c(=O)oc4c(O)c(O)cc1c4c23	39	81*	-91	16	55	23	92*	17
CCCN1C(=O)S/C(=C/c2ccc(N3CCOCC3)o2)C1=O	x	180*	217	-18	46	-34	183*	166*
Cc1cc2nc(CS(=O)(=O)c3ccccc3)cc(=O)n2[nH]1	3	-3	-2	-14	2	2	x	x
CC[C@]12c3[nH]c4cc(-c5ccco5)ccc4c3CCN1C(=O)[C@@H](CC(=O)NCCC1=CCCCC1)C[C@@H]2C(=O)N1CCN(C(=O)c2ccco2)CC1	31	x	0	-1	26	-43	x	x
O=C(Nc1ccn(-c2ccccc2)n1)c1ccccc1Br	0	34*	3	-1	-2	2	4	10
Cc1c(Cl)cccc1NC(=S)NCCc1ccccn1	-4	-1	1	28	5	0	x	x
O=C(NCc1ccccc1)C(c1cccc2ccccc12)n1c(=O)c(-c2ccccc2)nc2ccccc21 (stereo not given)	x	x	0	x	-2	-3	x	x
COc1ccc(C(=O)c2sc3nc(-c4ccccc4)ccc3c2N)cc1OC	30	91*	69*	-22	17	-19	88*	94*
CCCN1C(=O)/C(=C/c2ccc(N3CCCC3)c(C)c2)NC1=S	x	134*	141	-2	56	-15	139*	130*
C[C@H]1CN([C@@H](C)CO)C(=O)CCCn2nncc2CO[C@H]1CN(C)S(=O)(=O)c1ccc(-n2cccn2)cc1	-4	x	-1	x	-1	1	x	x
N#C/C(=C/c1ccc(N2CCCCCC2)o1)c1cccc(F)c1	x	160*	98	21	13	20	177*	163*
COC(=O)c1ccc(/C=C(\C#N)c2nc3ccccc3s2)cc1	17	36*	-1	0	4	11	21	29*
